Measurements of several laboratories.
Lines come from different studies, so protocols differ.
Target: Mitogen-activated protein kinase 12 (MAPK12, Homo sapiens, UniProt P53778)
Residues used in one study (P53778 1-367): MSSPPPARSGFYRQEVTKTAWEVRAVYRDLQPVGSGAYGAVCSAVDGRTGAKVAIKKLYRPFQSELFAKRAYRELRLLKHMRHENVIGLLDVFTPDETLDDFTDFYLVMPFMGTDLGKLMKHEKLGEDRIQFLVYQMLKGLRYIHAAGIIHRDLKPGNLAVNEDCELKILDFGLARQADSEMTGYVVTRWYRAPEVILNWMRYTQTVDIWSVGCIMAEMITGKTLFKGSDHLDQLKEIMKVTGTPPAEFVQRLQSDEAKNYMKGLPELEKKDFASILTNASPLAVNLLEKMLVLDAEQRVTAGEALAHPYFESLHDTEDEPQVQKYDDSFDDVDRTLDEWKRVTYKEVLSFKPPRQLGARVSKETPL

| Structure (SMILES) | test | setting | remaining binding [%] |
| --- | --- | --- | --- |
| CNC(=O)Nc1ccc2c(c1)[C@@]1(CC2)OC(=O)N(CC(=O)N(Cc2ccc(F)cc2)[C@@H](C)C(F)(F)F)C1=O | cell-free assay, competition with immobilised ligand | 1 µM | 96 |
| Cc1cnc(Nc2ccc(C(=O)N3CCC(N4CCCC4)CC3)cc2)nc1-c1cc2ccccc2s1 | binding, competition with immobilised ligand | 1 µM | 81 |
| C[C@@H](c1ccc(-n2cnc3c(N)ncnc32)cc1)N1CCc2nn(C)c(Cc3ccccc3)c2C1=O | binding, competition with immobilised ligand | 0.1 µM | 90 |
| CN(C)c1ncc(F)c(-c2cnn3ncccc23)n1 | binding | 1 µM | 100 |
| C=CC(=O)N1CCC(C(=O)NCC(=O)N2CCN(c3nc(-c4cnc(N)nc4C(F)F)nc(N4CCOCC4)n3)CC2)CC1 | binding, competition with immobilised ligand | 1 µM | 96 |
| O=C(NCCCN1CCOCC1)c1ccc(Nc2ncc(Cl)c(-c3ccc(Cl)s3)n2)cc1 | binding, competition with immobilised ligand | 1 µM | 100 |
| O=C(Nc1c[nH]nc1C(=O)NC1CCNCC1)c1cc(F)cc(F)c1 | binding, competition with immobilised ligand | 1 µM | 100 |
| N[C@H]1CCN(c2nccc(-c3cnn4ncccc34)n2)C1 | binding | 1 µM | 86 |
| CNC(=O)[C@@H]1CC[C@@H](n2c(-c3ccc4cnccc4c3)nc3ccc(C(=O)NCc4cccc(C(N)=O)c4)cc32)C1 | binding, competition with immobilised ligand | 1 µM | 100 |
| CN(CCCC(F)(F)F)c1nccc(-c2cnn3ncccc23)n1 | binding | 1 µM | 100 |
| O=C(Nc1cccnn1)N1CC(C/C=C/c2cncc(Oc3ccc(C(F)(F)F)cn3)n2)C1 | cell-free assay, competition with immobilised ligand | 1 µM | 100 |
| C[C@@H]1CCN(c2nccc(-c3cnn4ncccc34)n2)C1 | binding | 1 µM | 47 |
| CN(c1ccnc(CNc2nc(Nc3ccc4c(c3)CC(=O)N4)ncc2C(F)(F)F)n1)S(C)(=O)=O | cell-free assay, competition with immobilised ligand | 1 µM | 58 |
| Nc1ncc2c(n1)-c1c([nH]c3ccc(C#CC4CC4)cc13)CCCC2 | binding, competition with immobilised ligand | 1 µM | 98 |
| COc1cnc(Nc2cccc(S(N)(=O)=O)c2)nc1N1CCN(c2ccccc2)C(=O)C1 | binding, competition with immobilised ligand | 1 µM | 100 |
| COc1ccc2cc(OCC3(C(=O)O)CN(C(=O)c4ccc(F)cc4)C3)ccc2c1 | cell-free assay, competition with immobilised ligand | 1 µM | 100 |
| O=C(c1ccc(Nc2nccc(-c3cc4ccccc4s3)n2)cc1)N1CCC(N2CCCC2)CC1 | binding, competition with immobilised ligand | 1 µM | 88 |
| Cn1cc(Cl)c2c(Oc3c(F)cc(Nc4cc(Cl)nc(N)n4)cc3F)ccnc21 | cell-free assay, competition with immobilised ligand | 0.1 µM | 100 |
| COc1ccnn2ncc(-c3ccnc(N(C)C)n3)c12 | binding | 1 µM | 100 |
| C[C@@H]1CN(c2cc(-c3n[nH]c4ccc(OC5(C)CC5)cc34)ncn2)C[C@H](C)O1 | cell-free assay, competition with immobilised ligand | 0.1 µM | 96 |
| c1cnn2ncc(-c3ccnc(N4CCC45COC5)n3)c2c1 | binding | 1 µM | 65 |
